Results on five compounds are retold here after ChEMBL document CHEMBL3046951, “Volatile constituents from the leaves of Callicarpa japonica Thunb. and their antibacterial activities” (2004).

For assay [1], the system named is Listeria monocytogenes. Kind of assay: Antimicrobial activity against Listeria monocytogenes ATCC 19111 assessed as growth inhibition rate at 10.36 mg/l after 72 hr by spectrophotometry. The assay is classed as functional. As to conditions: ATCC 19111, 72 h, read-out: GI. In a few lines:
(§1)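 L. monocytogenes was grown at 30 °C in tryptic soy broth, subcultured for 18 h, and exposed to pure volatile compounds (>95% purity). Growth was followed by Bioscreen C optical density every 24 h for 72 h against a 10% Tween 80 control.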

Assay [2] relates to Staphylococcus aureus. Kind of assay: Antimicrobial activity against Staphylococcus aureus ATCC 25923 assessed as growth inhibition rate at 10.36 mg/l after 72 hr by spectrophotometry. As to conditions: ATCC 25923, 72 h, read-out: GI. In kind it is functional.
For assay [3], the system named is Vibrio parahaemolyticus. Kind of assay: Antimicrobial activity against Vibrio parahaemolyticus ATCC 33844 assessed as growth inhibition rate at 10.36 mg/l after 72 hr by spectrophotometry. In kind it is functional. As to conditions: ATCC 33844, 72 h, read-out: GI.
The test system of assay [4] is Escherichia coli. Put plainly: Antimicrobial activity against Escherichia coli O157:H7 ATCC 43894 assessed as growth inhibition rate at 10.36 mg/l after 72 hr by spectrophotometry. The assay is classed as functional. As to conditions: O157:H7 ATCC 43894, 72 h, read-out: GI.
Assay [5] concerns Salmonella typhimurium. Put plainly: Antimicrobial activity against Salmonella enterica subsp. enterica serovar Typhimurium ATCC 14028 assessed as growth inhibition rate at 10.36 mg/l after 72 hr by spectrophotometry. In kind it is functional. As to conditions: ATCC 14028, 72 h, read-out: GI. In a few lines: (§2)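 Salmonella Typhimurium ATCC 14028 grown in nutrient broth at 30 °C, precultured 24 h, then subcultured 1:100 for 18 h before testing. Single volatile compounds (>95% pure) were added. OD was read every 24 h over 72 h in a Bioscreen C, with 10% Tween 80 as the comparison control.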

For assay [6], the system named is Bacillus cereus. Put plainly: Antimicrobial activity against Bacillus cereus ATCC 11778 assessed as growth inhibition rate at 10.36 mg/l after 72 hr by spectrophotometry. The assay is classed as functional. The settings on record: ATCC 11778, 72 h, read-out: GI. The procedure, abridged:
(§3)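 Pure volatile compounds (purity >95%; one at 90%) were tested against B. cereus ATCC 11778. The strain was grown at 30 °C in nutrient broth for 24 h, then subcultured for 18 h. Optical density was read in a Bioscreen C every 24 h for 72 h, with 10% Tween 80 as the control.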

The subject of assay [7] is Listeria monocytogenes. Put plainly: Antimicrobial activity against Listeria monocytogenes ATCC 19111 assessed as growth inhibition rate at 16.8 mg/l after 72 hr by spectrophotometry. The assay is classed as functional. As to conditions: ATCC 19111, 72 h, read-out: GI. The procedure, abridged:
as §1

Assay [8] concerns Staphylococcus aureus. Kind of assay: Antimicrobial activity against Staphylococcus aureus ATCC 25923 assessed as growth inhibition rate at 16.8 mg/l after 72 hr by spectrophotometry. The assay is classed as functional. As to conditions: ATCC 25923, 72 h, read-out: GI.
For assay [9], the system named is Vibrio parahaemolyticus. Kind of assay: Antimicrobial activity against Vibrio parahaemolyticus ATCC 33844 assessed as growth inhibition rate at 16.8 mg/l after 72 hr by spectrophotometry. The assay is classed as functional. As to conditions: ATCC 33844, 72 h, read-out: GI.
Assay [10] concerns Escherichia coli. Put plainly: Antimicrobial activity against Escherichia coli O157:H7 ATCC 43894 assessed as growth inhibition rate at 16.8 mg/l after 72 hr by spectrophotometry. In kind it is functional. The settings on record: O157:H7 ATCC 43894, 72 h, read-out: GI.
The subject of assay [11] is Salmonella typhimurium. Kind of assay: Antimicrobial activity against Salmonella enterica subsp. enterica serovar Typhimurium ATCC 14028 assessed as growth inhibition rate at 16.8 mg/l after 72 hr by spectrophotometry. As to conditions: ATCC 14028, 72 h, read-out: GI. The assay is classed as functional. The procedure, abridged:
as §2

For assay [12], the system named is Bacillus cereus. Put plainly: Antimicrobial activity against Bacillus cereus ATCC 11778 assessed as growth inhibition rate at 16.8 mg/l after 72 hr by spectrophotometry. As to conditions: ATCC 11778, 72 h, read-out: GI. In kind it is functional. The procedure, abridged: as §3
The test system of assay [13] is Listeria monocytogenes. Kind of assay: Antimicrobial activity against Listeria monocytogenes ATCC 19111 assessed as growth inhibition rate at 1.84 mg/l after 72 hr by spectrophotometry. In kind it is functional. The settings on record: ATCC 19111, 72 h, read-out: GI. The procedure, abridged: as §1
The subject of assay [14] is Vibrio parahaemolyticus. Put plainly: Antimicrobial activity against Vibrio parahaemolyticus ATCC 33844 assessed as growth inhibition rate at 1.84 mg/l after 72 hr by spectrophotometry. The assay is classed as functional. As to conditions: ATCC 33844, 72 h, read-out: GI.
For assay [15], the system named is Escherichia coli. Kind of assay: Antimicrobial activity against Escherichia coli O157:H7 ATCC 43894 assessed as growth inhibition rate at 1.84 mg/l after 72 hr by spectrophotometry. The assay is classed as functional. As to conditions: O157:H7 ATCC 43894, 72 h, read-out: GI.
For assay [16], the system named is Salmonella typhimurium. Put plainly: Antimicrobial activity against Salmonella enterica subsp. enterica serovar Typhimurium ATCC 14028 assessed as growth inhibition rate at 1.84 mg/l after 72 hr by spectrophotometry. The settings on record: ATCC 14028, 72 h, read-out: GI. In kind it is functional. In a few lines:
as §2

Assay [17] deals with Bacillus cereus. Kind of assay: Antimicrobial activity against Bacillus cereus ATCC 11778 assessed as growth inhibition rate at 1.84 mg/l after 72 hr by spectrophotometry. The settings on record: ATCC 11778, 72 h, read-out: GI. The assay is classed as functional. The procedure, abridged:
as §3

Assay [18] deals with Staphylococcus aureus. Kind of assay: Antimicrobial activity against Staphylococcus aureus ATCC 25923 assessed as growth inhibition rate at 1.84 mg/l after 72 hr by spectrophotometry. The assay is classed as functional. As to conditions: ATCC 25923, 72 h, read-out: GI.
Assay [19] deals with Listeria monocytogenes. Put plainly: microbe, parasite or virus in culture. The settings on record: ATCC 19111, 72 h, read-out: GI.
Assay [20] deals with Staphylococcus aureus. Put plainly: microbe, parasite or virus in culture. The settings on record: ATCC 25923, 72 h, read-out: GI.
In assay [21] the test system is Vibrio parahaemolyticus. Kind of assay: microbe, parasite or virus in culture. As to conditions: ATCC 33844, 72 h, read-out: GI.
The test system of assay [22] is Escherichia coli. Kind of assay: microbe, parasite or virus in culture. The settings on record: O157:H7 ATCC 43894, 72 h, read-out: GI.
In assay [23] the test system is Salmonella typhimurium. Put plainly: microbe, parasite or virus in culture. As to conditions: Salmonella enterica, ATCC 14028, 72 h, read-out: GI.
Assay [24] relates to Bacillus cereus. Kind of assay: microbe, parasite or virus in culture. As to conditions: ATCC 11778, 72 h, read-out: GI.
The subject of assay [25] is Listeria monocytogenes. Put plainly: Antimicrobial activity against Listeria monocytogenes ATCC 19111 assessed as growth inhibition rate at 1.96 mg/l after 72 hr by spectrophotometry. The assay is classed as functional. As to conditions: ATCC 19111, 72 h, read-out: GI. In a few lines: (§4)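 Authentic volatiles (>95% purity; 2,4-heptadienal 90%) tested against 18 h subcultures. Growth media: E. coli O157:H7 and S. aureus in tryptic soy broth at 37 °C; L. monocytogenes in tryptic soy broth at 30 °C; V. parahaemolyticus in tryptic soy broth + 3% NaCl at 37 °C; S. typhimurium in nutrient broth at 30 °C. Bioscreen C OD every 24 h for 72 h versus 10% Tween 80 control.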

The subject of assay [26] is Staphylococcus aureus. Put plainly: Antimicrobial activity against Staphylococcus aureus ATCC 25923 assessed as growth inhibition rate at 1.96 mg/l after 72 hr by spectrophotometry. The assay is classed as functional. As to conditions: ATCC 25923, 72 h, read-out: GI. In a few lines:
as §4

For assay [27], the system named is Vibrio parahaemolyticus. Put plainly: Antimicrobial activity against Vibrio parahaemolyticus ATCC 33844 assessed as growth inhibition rate at 1.96 mg/l after 72 hr by spectrophotometry. The assay is classed as functional. The settings on record: ATCC 33844, 72 h, read-out: GI. In a few lines: as §4
The test system of assay [28] is Escherichia coli. Kind of assay: Antimicrobial activity against Escherichia coli O157:H7 ATCC 43894 assessed as growth inhibition rate at 1.96 mg/l after 72 hr by spectrophotometry. In kind it is functional. As to conditions: O157:H7 ATCC 43894, 72 h, read-out: GI.
Assay [29] has as its system Bacillus cereus. Kind of assay: Antimicrobial activity against Bacillus cereus ATCC 11778 assessed as growth inhibition rate at 1.96 mg/l after 72 hr by spectrophotometry. In kind it is functional. As to conditions: ATCC 11778, 72 h, read-out: GI. The procedure, abridged: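 Pure volatile compounds (>95% purity; 2,4-heptadienal 90%) identified in the leaf extract were tested against B. cereus ATCC 11778 in nutrient broth at 30 °C. The inoculum was grown 24 h, then subcultured (0.1 mL into 9.9 mL) for 18 h. Optical density was read in a Bioscreen C every 24 h for 72 h against a 10% Tween 80 control.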

The structures appear in SMILES notation.

Take `CC/C=C\CO` [CIS-2-PENTEN-1-OL]: the inhibition of growth at 10.36 µg/mL with Listeria monocytogenes [1] was determined as 0%; with Staphylococcus aureus [2] it was 8.1%; in the assay with Vibrio parahaemolyticus [3], 10.5%; with Escherichia coli [4], 21.9%; in the assay on Salmonella typhimurium [5] it was 9.4%; in the assay with Bacillus cereus [6] it was 20.4%.

As for `CCCCCC=O` [HEXANAL], the inhibition of growth at 16.8 µg/mL in the assay with Listeria monocytogenes [7] was 14.4%; in the assay with Staphylococcus aureus [8], 11.3%; with Vibrio parahaemolyticus [9], 57.8%; in the assay on Escherichia coli [10] it was 41.5%; in the assay with Salmonella typhimurium [11], 39.1%; with Bacillus cereus [12] it was 19.3%.

Turning to `CC/C=C/C=O` [PENTENAL], the inhibition of growth at 1.84 µg/mL was 16.9% in the assay with Listeria monocytogenes [13]; 40.7% in the assay on Vibrio parahaemolyticus [14]; 11% with Escherichia coli [15]; 39.6% in the assay on Salmonella typhimurium [16]; 27.4% with Bacillus cereus [17]; 12.2% in the assay with Staphylococcus aureus [18].

Turning to `CCCO` [PROPANOL], the inhibition of growth at 1.76 µg/mL in the assay with Listeria monocytogenes [19] stood at 0%; in the assay on Staphylococcus aureus [20], 6.1%; in the assay on Vibrio parahaemolyticus [21] it was 0%; in the assay with Escherichia coli [22] it was 0%; in the assay on Salmonella typhimurium [23], 2.6%; in the assay with Bacillus cereus [24], 0%.

Turning to `Cc1ccccc1` [TOLUENE], the inhibition of growth at 1.96 µg/mL in the assay with Listeria monocytogenes [25] was 0%; with Staphylococcus aureus [26], 1.8%; with Vibrio parahaemolyticus [27], 1.6%; with Escherichia coli [28] it was 0%; in the assay on Bacillus cereus [29], 0%.
